Assay results: ChEMBL document CHEMBL4680166, “Dual-functional conjugates improving cancer immunochemotherapy by inhibiting tubulin polymerization and indoleamine-2,3-dioxygenase” (Eur J Med Chem, 2020)
Activity calls are given as the source filed them. No cut-off for these calls is given here.

Columns and labels:
[1] = Antitumor immunity against IFN-gamma stimulated human HeLa cells co-cultured with PHA-M-stimulated human PBMC cells assessed as induction of CD3+ T cell proliferation at 0.1 uM preincubated for 2 days measured after co-culturing with PBMC for 6 days by flow cytometry (reference value: 6 to 6.2%); assay type: functional; details: time 8 day
[2] = test system: HeLa; test: Antitumor activity against human HeLa cells xenografted in BALB/c mouse assessed as inhibition of tumor volume at 15 mg/kg/day, iv administered for 21 days by caliper analysis; assay type: functional; details: 504 h, time 21 day
Summary of the method: (§1)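 Male BALB/c nude mice, five weeks old, 18-22 g. Inoculated subcutaneously in the right armpit with 1 × 10⁷ HeLa cells/0.1 mL. At 120-150 mm³, randomized to four groups of five. Once-daily tail-vein injection for 21 days in Tween 80/physiological saline; controls received saline. Tumor volume measured every 2 days by caliper, V = AB²/2.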

[3] = Toxicity in BALB/c nude mouse transfected with human HeLa cells assessed as kidney damage at 30 mg/kg/day, iv for 21 days by H&E staining based immunohistochemistry; assay type: organism-based; details: in vivo, 504 h, time 21 day
Summary of the method: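 HeLa xenografts were grown s.c. in male BALB/c nude mice, which received i.v. tail-vein doses once daily for 21 days in Tween 80/saline vehicle, with saline controls. After 3 weeks the mice were sacrificed. Organs from one mouse per group were fixed in 4% paraformaldehyde, paraffin-embedded and sectioned. Sections were dewaxed, stained with Harris hematoxylin and eosin-phloxine, and examined microscopically for histopathologic changes.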

[4] = test system: HeLa; test: Induction of cell cycle arrest in human HeLa cells assessed as accumulation at G2/M phase at 0.5 uM measured after 24 hrs by propidium iodide/RNAse staining based flow cytometry (reference value: 10.7%); assay type: functional
[5] = test system: HeLa; test: Induction of apoptosis in human HeLa cells assessed as cell membrane integrity loss, chromatin condensation and apoptotic body formation by measuring strengthened orange fluorescence intensity at 0.5 uM measured after 24 hrs by AO/EB dual staining based fluorescence microscopy; assay type: functional
[6] = test system: HeLa; test: Antitumor activity against human HeLa cells xenografted in BALB/c mouse assessed as inhibition of tumor volume at 30 mg/kg/day, iv administered for 21 days by caliper analysis; assay type: functional; details: 504 h, time 21 day; summary of the method: as §1
[7] = test system: HeLa; test: Induction of apoptosis in human HeLa cells assessed as viable cells at 0.5 uM measured after 24 hrs by Annexin-V-FITC and PI staining based flow cytometry (reference value: 96.3%); assay type: functional; details: read-out: Activity
Summary of the method: (§2)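 HeLa cells were treated 24 h, washed twice in PBS and resuspended in binding buffer. Stained with annexin V-FITC and PI for 30 min in the dark at room temperature, then analysed by flow cytometry.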

[8] = Toxicity in BALB/c nude mouse transfected with human HeLa cells assessed as body weight changes at 30 mg/kg/day, iv for 21 days; assay type: organism-based; details: in vivo, 504 h, time 21 day
Summary of the method: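 Five-week-old male BALB/c nude mice (18-22 g) were inoculated s.c. in the right armpit with HeLa cells (1 × 10⁷ cells/0.1 mL/mouse). At a tumour volume of 120-150 mm³, mice were randomised, five per group. Dosing was i.v. via the tail vein once daily for 21 days, in Tween 80/physiological saline; controls got an equal volume of saline. Body weight was recorded every 2 days.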

[9] = test system: HeLa; test: Induction of apoptosis in human HeLa cells assessed as down regulation of Bcl-2 protein expression at 0.5 uM measured after 24 hrs by western blot analysis; assay type: functional, cell-based
Summary of the method: (§3)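 HeLa cells were treated 24 h at 37 °C and lysed in buffer containing PMSF. Protein quantified by BCA, equal amounts separated by SDS-PAGE and transferred to nitrocellulose. Blocked in 5% milk, primary antibodies overnight at 4 °C, peroxidase secondary 2 h at 25 °C. Detection by chemiluminescence, β-actin as loading control.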

[10] = test system: HeLa; test: Induction of apoptosis in human HeLa cells assessed as upregulation of Bax protein expression at 0.5 uM measured after 24 hrs by western blot analysis; assay type: functional, cell-based; summary of the method: as §3
[11] = test system: PC-3; test: Anticancer activity against human PC3 cells assessed as inhibition of cell proliferation measured after 72 hrs by MTT assay; assay type: functional, cell-based; details: PC-3, 72 h
Summary of the method: (§4)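 Cells (A549, PC-3, HeLa, HUVEC) grown in DMEM with 10% FBS at 37 °C, 5% CO₂. Seeded at 5 × 10⁴ cells/well and allowed 24 h to attach, then exposed 72 h to a concentration series from DMSO stocks. MTT was added for 4 h and formazan dissolved in DMSO, read at 490 nm. Survival taken relative to untreated control. IC50 by Bliss method, three repeats.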

[12] = test system: HeLa; test: Potency index, ratio of CA-4 IC50 to test compound IC50 for anticancer activity against human HeLa cells after 72 hrs by MTT assay; assay type: functional
[13] = test system: HeLa; test: Inhibition of IDO1 expression in hIFNgamma-stimulated human HeLa cells at 0.5 uM measured after 24 hrs by western blot assay; assay type: functional; summary of the method: as §3
[14] = test system: HeLa; test: Antitumor activity against human HeLa cells xenografted in iv dosed BALB/c mouse assessed as inhibition of tumor growth administered once daily for 21 days by caliper analysis; assay type: functional, organism-based; details: dose 15-30 mg/kg/day, time 21.0 day; summary of the method: as §1
[15] = Toxicity in BALB/c nude mouse transfected with human HeLa cells assessed as spleen damage at 15 mg/kg/day, iv for 21 days by H&E staining based immunohistochemistry; assay type: organism-based; details: in vivo, 504 h, time 21 day
Summary of the method: (§5)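 After 3 weeks of daily iv dosing of HeLa-xenografted nude mice, organs were taken from one mouse per group. Fixed in 4% paraformaldehyde, paraffin-embedded and sectioned. Stained with Harris hematoxylin and eosin-phloxine, then examined microscopically for histopathology.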

[16] = test system: HeLa; test: Induction of apoptosis in human HeLa cells assessed as late apoptotic cells at 0.5 uM measured after 24 hrs by Annexin-V-FITC and PI staining based flow cytometry (reference value: 0.199%); assay type: functional; summary of the method: as §2
[17] = test system: A549; test: Anticancer activity against human A549 cells assessed as inhibition of cell proliferation measured after 72 hrs by MTT assay; assay type: functional, cell-based; details: A549, 72 h; summary of the method: as §4
[18] = test system: HeLa; test: Inhibition of cell migration in human HeLa cells at 0.5 uM measured after 24 hrs by wound healing assay (reference value: 61%); assay type: functional
Summary of the method: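 Confluent HeLa monolayers were scratched with a pipette tip and washed with ice-cold PBS. Incubated 24 h at 37 °C in DMEM/10% FBS containing compound. Wounds were photographed at 0 and 24 h and migration distance measured manually.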

[19] = test system: HeLa; test: Induction of apoptosis in human HeLa cells assessed as early apoptotic cells at 0.5 uM measured after 24 hrs by Annexin-V-FITC and PI staining based flow cytometry (reference value: 2.58%); assay type: functional; summary of the method: as §2
[20] = Toxicity in BALB/c nude mouse transfected with human HeLa cells assessed as kidney damage at 15 mg/kg/day, iv for 21 days by H&E staining based immunohistochemistry; assay type: organism-based; details: in vivo, 504 h, time 21 day; summary of the method: as §5
[21] = test system: HeLa; test: Inhibition of IDO1 expression in hIFNgamma-stimulated human HeLa cells assessed as decrease in kynurenine production at 0.1 uM measured after 48 hrs by reverse-phase HPLC analysis; assay type: functional
Summary of the method: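 HeLa cells were given fresh L-tryptophan-containing medium with hIFN-γ (25 ng/mL) plus compound for 48 h. Collected cells were treated with 20% trichloroacetic acid and centrifuged. Supernatant analysed by reversed-phase HPLC (ODS column, acetonitrile/water, 1.0 mL/min, […]).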

[22] = test system: HeLa; test: Induction of apoptosis in human HeLa cells assessed as upregulation of PARP protein expression at 0.5 uM measured after 24 hrs by western blot analysis; assay type: functional, cell-based; summary of the method: as §3

COc1ccc(/C=C\c2cc(OC)c(OC)c(OC)c2)cc1OC(=O)c1cccc(Cn2cc(CCOC(=O)[C@H](N)Cc3cn(C)c4ccccc34)nn2)c1
Activity [1]: 40.3% | inhibition in vivo at 15 mg/kg/day [2]: 50.7% | Activity [3]: Non-Toxic | Activity [4]: 76.27% | Activity [5]: Active | inhibition in vivo at 30 mg/kg/day [6]: 65.8% | viability at 0.5 µM [7]: 47.3% | Activity [8]: Non-Toxic | Activity [9]: Active | Activity [10]: Active | IC50 [11]: 460 nM | fold change (FC) [12]: 3 | inhibition [13]: Active | Activity [14]: Dose-dependent effect | Activity [15]: Non-Toxic | Activity [16]: 11% | IC50 [17]: 220 nM | inhibition at 0.5 µM [18]: 88% | Activity [19]: 41.1% | Activity [20]: Non-Toxic | inhibition [21]: Active | Activity [22]: Active
